Calls of active or inactive are those of the source. The rule behind the calls is not given here.
Experiments:
[1] = Cytotoxicity against human PANC1 cells in nutrient-deprived medium after 24 hrs by WST-8 assay; format: functional, PANC-1
Procedure, shortened: (§1)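 PANC-1 cells were seeded at 1.5 × 10^4/well and grown 24 h in DMEM at 37 °C, 5% CO2. They were washed with D-PBS, then exposed to serial dilutions in DMEM or NDM for 24 h, with control and blank wells. Viability was read by WST-8 (10% in DMEM, 3 h, A450), averaged over three wells: (test−blank)/(control−blank)×100.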

[2] = test system: PANC-1; test: Induction of apoptosis in human PANC1 cells in nutrient-deprived medium assessed as translocation of phosphatidylserine to external surface at 1 uM after 12 hrs by Annexin V-FITC/propidium iodide staining-based fluorescence microscopy; format: functional, cell-based
[3] = molecular target: T1, Caspase-3 (Homo sapiens) (UniProt P42574); test: Induction of caspase3 (unknown origin) cleavage after 4 hrs by Western blotting analysis in presence of nutrient-deprived medium
T1 sequence (whole entry): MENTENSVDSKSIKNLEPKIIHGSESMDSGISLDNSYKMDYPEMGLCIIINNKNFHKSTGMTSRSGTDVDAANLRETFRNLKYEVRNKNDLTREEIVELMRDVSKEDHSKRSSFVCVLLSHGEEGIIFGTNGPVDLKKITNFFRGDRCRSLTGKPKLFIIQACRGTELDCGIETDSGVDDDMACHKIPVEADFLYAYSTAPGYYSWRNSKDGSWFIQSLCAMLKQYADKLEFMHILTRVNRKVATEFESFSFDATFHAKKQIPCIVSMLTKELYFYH
Procedure, shortened: (§2)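 Proteins were separated by SDS-PAGE (0.1% SDS) and transferred to PVDF. Membranes were blocked, washed in PBS with 0.1% polysorbate 20, and incubated overnight at room temperature with primary antibodies. HRP-conjugated secondary antibody was applied for 45 min at room temperature, and bands were detected by enhanced chemiluminescence.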

[4] = molecular target: T1, Caspase-3 (Homo sapiens); test: Induction of caspase3 (unknown origin) cleavage after 4 hrs by Western blotting analysis in presence of DMEM; procedure, shortened: as §2
[5] = species on record: Homo sapiens; test: Inhibition of AKT (unknown origin) phosphorylation at T308 at 1 to 100 uM after 4 hrs by Western blotting analysis in presence of nutrient-deprived medium; procedure, shortened: as §2
[6] = species on record: Homo sapiens; test: Inhibition of AKT (unknown origin) phosphorylation at […] at 1 to 100 uM after 4 hrs by Western blotting analysis in presence of nutrient-deprived medium; procedure, shortened: as §2
[7] = species on record: Homo sapiens; test: Inhibition of AKT (unknown origin) phosphorylation at […] at 100 uM after 4 hrs by Western blotting analysis in presence of DMEM; procedure, shortened: as §2
[8] = species on record: Homo sapiens; test: Inhibition of AKT (unknown origin) phosphorylation at T308 at 100 uM after 4 hrs by Western blotting analysis in presence of DMEM; procedure, shortened: as §2
[9] = test system: PANC-1; test: Induction of apoptosis in human PANC1 cells in nutrient-deprived medium assessed as disruption of cell organelles at 1 uM after 24 hrs by phase contrast microscopy relative to control; format: functional, cell-based
Procedure, shortened: (§3)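 Cells were seeded at 1 × 10^6 per 60 mm dish and allowed to attach for 24 h. They were washed twice and treated with 1 µM in DMEM or NDM for 24 h. EB/AO dye mixture (100 µg/ml each, in PBS) was added, and cells were imaged in fluorescent and phase-contrast modes at 40× objective. AO marks viable cells green; EB marks late apoptotic/necrotic cells red.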

[10] = test system: PANC-1; test: Induction of apoptosis in human PANC1 cells in nutrient-deprived medium assessed as rupture of cell membrane at 1 uM after 24 hrs by phase contrast microscopy relative to control; format: functional, cell-based; procedure, shortened: as §3
[11] = test system: PANC-1; test: Induction of apoptosis in human PANC1 cells in nutrient-deprived medium assessed as cell swelling at 1 uM after 24 hrs by phase contrast microscopy relative to control; format: functional, cell-based; procedure, shortened: as §3
[12] = test system: PANC-1; test: Induction of apoptosis in human PANC1 cells in nutrient-deprived medium assessed as late apoptotic and necrotic cells at 1 uM after 24 hrs by ethidium bromide/acridine orange staining-based fluorescence microscopy relative to control; format: functional, cell-based; procedure, shortened: as §3
[13] = test system: PANC-1; test: Ratio of arctigenin PC50 to compound PC50 for human PANC1 cells; format: functional
[14] = test system: PANC-1; test: Cytotoxicity against human PANC1 cells after 24 hrs by WST-8 assay in presence of DMEM; format: functional, cell-based; procedure, shortened: as §1

Structure (SMILES) | PC50 [1] [µM] | other results
Cc1ccnc(/C(N)=N/NC(=S)N2CCCCC2)c1 | 1.8 | 
N/C(=N\NC(=S)N1CCCCC1)c1ccccn1 | 1.6 | 
Cc1ccnc(/C(N)=N/NC(=S)N2CCOCC2)c1 | 1.8 | 
CC(=O)O[C@H]1C(=O)[C@@]2(C)[C@H]([C@H](OC(=O)c3ccccc3)[C@]3(O)C[C@H](OC(=O)[C@H](O)[C@@H](NC(=O)c4ccccc4)c4ccccc4)C(C)=C1C3(C)C)[C@]1(OC(C)=O)CO[C@@H]1C[C@@H]2O [PACLITAXEL] | >200 | 
N/C(=N\NC(=S)N1CCCC1)c1ccccn1 | 0.78 | 
Cc1ccnc(/C(N)=N/NC(=S)N2CCSCC2)c1 | 1.9 | 
Cc1ccnc(/C(N)=N/NC(=S)N2CCCCCC2)c1 | 1.7 | 
N/C(=N\NC(=S)N1CCN(c2ccccn2)CC1)c1ccccn1 | 0.78 | Activity [2]: Active; Activity [3]: Dose-dependent effect; Activity [4]: Dose-dependent effect; inhibition [5]: inactive; inhibition [6]: inactive; inhibition [7]: inactive; inhibition [8]: inactive; Activity [9]: Active; Activity [10]: Active; Activity [11]: Active; Activity [12]: Active
Cc1ccnc(/C(N)=N/NC(=S)N2CCCC2)c1 | 0.37 | Ratio [13]: 2
N/C(=N\NC(=S)N1CCCCCC1)c1ccccn1 | 1.4 | 
Nc1ccn([C@@H]2O[C@H](CO)[C@@H](O)C2(F)F)c(=O)n1 [GEMCITABINE] | >200 | Activity [14]: inactive
Cc1ccnc(/C(N)=N/NC(=S)N2CCN(c3ccccn3)CC2)c1 | 0.68 | 
N/C(=N\NC(=S)N1CCSCC1)c1ccccn1 | 1.9 | 
COc1cc(C[C@H]2C(=O)OC[C@@H]2Cc2ccc(OC)c(OC)c2)ccc1O [ARCTIGENIN] | 0.85 | 
N/C(=N\NC(=S)N1CCOCC1)c1ccccn1 | 1.6 | 

Reference: ChEMBL document CHEMBL3102794, “Discovery of 2-pyridineformamide thiosemicarbazones as potent antiausterity agents” (2014)
